Results as given in publication PMC2873867 (Journal of inorganic biochemistry, 2009).
Positions count from the first letter of the chain named. Where two headings read alike, the source gives them in different places.

Experiments:
PTP-PEST [1] = molecular target: T1, PTP-PEST (Homo sapiens, UniProt Q05209); test: Mode of inhibition assay; format: biochemical
T1 sequence (Q05209 28-293 limits assumed): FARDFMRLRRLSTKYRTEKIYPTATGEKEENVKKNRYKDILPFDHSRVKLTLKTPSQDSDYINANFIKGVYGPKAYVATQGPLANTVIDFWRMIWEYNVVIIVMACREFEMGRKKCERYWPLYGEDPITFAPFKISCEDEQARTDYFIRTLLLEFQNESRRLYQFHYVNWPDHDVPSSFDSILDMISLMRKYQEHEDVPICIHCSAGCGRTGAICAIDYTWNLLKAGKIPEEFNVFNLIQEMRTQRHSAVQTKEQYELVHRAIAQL
In short: (§1)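 Catalytic domains (LYP and PTP-PEST 5 nM; LYP C129/231S 20 nM) in pH 6.5 Tris/NaCl/EDTA/DTT/Brij 35 buffer at room temperature. Activity measured across a series of DiFMUP concentrations with no test compound or several fixed test compound concentrations, triplicate at each substrate level. Reciprocal rate plotted against reciprocal substrate concentration for each inhibitor level (Lineweaver–Burk).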

LYP C129S = molecular target: T2, LYP C129S (Homo sapiens, UniProt Q9Y2R2, C129S); test: Enzyme inhibition assay; format: biochemical; settings: 5 nM enzyme, 1.5 μM DiFMUP
T2 sequence (Q9Y2R2 24-289 C129S limits assumed): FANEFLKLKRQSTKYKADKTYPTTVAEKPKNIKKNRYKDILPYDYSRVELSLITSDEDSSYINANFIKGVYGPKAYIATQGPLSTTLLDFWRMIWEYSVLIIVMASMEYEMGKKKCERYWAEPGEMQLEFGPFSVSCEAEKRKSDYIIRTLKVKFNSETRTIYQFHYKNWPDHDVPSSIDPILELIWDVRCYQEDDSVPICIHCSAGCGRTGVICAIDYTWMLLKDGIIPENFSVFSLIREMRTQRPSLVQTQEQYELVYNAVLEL
In short: (§2)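 Single-mutant catalytic domains (C129S or C231S) at 5 nM final, each activated 30 min with 0.1 mM DTT. Triplicate kinetic fluorescence (360/455 nm, every 60 s, 30 min), averaged, converted to DiFMU by standard curve.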

HePTP = settings: cited from earlier work
PTP-PEST [2] = molecular target: T1, PTP-PEST; settings: cited from earlier work
LYP [3] = molecular target: T3, LYP (Homo sapiens, UniProt Q9Y2R2); settings: wild-type LYP; cited from earlier work
T3 sequence (Q9Y2R2 24-289 limits assumed): T2 sequence (Q9Y2R2 24-289 C129S limits assumed) with S106C

CD45 = settings: cited from earlier work
LYP [4] = molecular target: T3, LYP; test: Mode of inhibition assay; format: biochemical
In short: as §1

LYP C129/231S [5] = molecular target: T4, LYP C129/231S (Homo sapiens, UniProt Q9Y2R2, C129S/C231S); test: Mode of inhibition assay; format: biochemical
T4 sequence (Q9Y2R2 24-289 C129S/C231S limits assumed): T2 sequence (Q9Y2R2 24-289 C129S limits assumed) with C208S
In short: as §1

LYP C231S = molecular target: T5, LYP C231S (Homo sapiens, UniProt Q9Y2R2, C231S); test: Enzyme inhibition assay; format: biochemical; settings: 5 nM enzyme, 1.5 μM DiFMUP
T5 sequence (Q9Y2R2 24-289 C231S limits assumed): T2 sequence (Q9Y2R2 24-289 C129S limits assumed) with S106C, C208S
In short: as §2

Jurkat TAg cells = test: Inhibition studies with JTAg cells; format: cell-based; settings: 50 μM, 1 h, western blot
In short: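 Jurkat TAg cells kept in log growth in supplemented RPMI 1640 (10% FBS). 20×10^6 cells treated for 1 h at room temperature with 50 μM test compound or DMSO (<2%), then split and stimulated 2 min with C305 hybridoma supernatant or left unstimulated. NP-40 lysates, Bradford-normalised, run on 10% SDS–PAGE. Blots probed for pLck Y394/Y505, pZAP-70 Y319 and pERK against total-protein controls, developed by ECL.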

LYP C129/231S [6] = molecular target: T4, LYP C129/231S; test: Enzyme inhibition assay; format: biochemical
In short: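 LYP C129S/C231S catalytic domain at 20 nM final, preactivated with 0.1 mM DTT for 1 h. Test compound and 1.5 μM DiFMUP added in DMSO (5% final). Fluorescence (ex 360/em 455 nm) read every 60 s for 30 min, in triplicate, averaged, converted to DiFMU via standard curve.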

[7] = read-out: Calculated Ki, from Lineweaver-Burk data
[8] = read-out: Estimated Ki from Dixon plot, Ki = -intersection point

For `N#CCC[PH](CCC#N)([Au][Cl])c1ccccc1` [Complex 1, bis(cyanoethyl)phenylphosphine–Au(I)–Cl], the Mode of inhibition (PTP-PEST [1]; Lineweaver-Burk plot) was “competitive inhibition”, the Ki (PTP-PEST [1]; [7]) was 53.3 ± 16.3 µM and the Ki (PTP-PEST [1]; [8]) was roughly 80 µM. For the same molecule, the IC50 (LYP C129S) was 4 ± 0.2 µM, the IC50 (HePTP) was greater than 50 µM and the IC50 (PTP-PEST [2]) was greater than 80 µM. For the same molecule, the IC50 (LYP [3]) was 3.5 ± 0.1 µM, the IC50 (CD45) was greater than 70 µM and the Mode of inhibition (LYP [4]; Lineweaver-Burk plot) was “competitive inhibition”. The Ki (LYP [4]; [7]) was 2.38 ± 1.1 µM, the Ki (LYP [4]; [8]) was roughly 1.2 µM and the Mode of inhibition (LYP C129/231S [5]; Lineweaver-Burk plot) was “mixed-type inhibition”. It also gave a Ki (LYP C129/231S [5]; [7]) of 58.6 ± 5.3 µM, a Ki (LYP C129/231S [5]; [8]) of roughly 70 µM and an IC50 (LYP C231S) of 4 ± 0.8 µM. The “Phosphorylation of Lck at Y505 (cellular CD45 inhibition)” value (Jurkat TAg cells; JTAg cells) was “no change in phosphorylation levels at position Y505”, the “Phosphorylation of ERK1/2” value (Jurkat TAg cells; TCR stimulated JTAg cells) was “increased phosphorylation levels” and the “Phosphorylation of Lck at Y394 (cellular LYP inhibition)” value (Jurkat TAg cells; TCR stimulated JTAg cells) was “increase in phosphorylation at Y394”. The “Phosphorylation of ZAP-70” value (Jurkat TAg cells; TCR stimulated JTAg cells) was “increased phosphorylation levels”, the IC50 (LYP C129/231S [6]; LYP C129/231S, 20 nM enzyme, 1.5 μM DiFMUP) was 40 ± 4 µM and the “IC50 of LYP C129/231S relative to wild-type LYP and single mutants” value (LYP C129/231S [6]; fold higher) was “roughly 10 fold”.
